Measurements reported in ChEMBL document CHEMBL1833887, “Synthesis and evaluation of 7-substituted 4-aminoquinoline analogues for antimalarial activity” (J Med Chem, 2011).
Converted amounts (≈) assume the structure as drawn.

Columns and labels:
[1] = Solubility of the compound at pH 7.4 after 18 hrs by UV spectroscopic analysis; format: physicochemical; details: buffer
Outline: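 Kinetic solubility. A 10 mM stock is diluted 1:100 into PBS pH 7.4 and incubated 18 h at room temperature, then filtered; the filtrate is mixed 1:1 with 1-propanol. UV spectrum (250–500 nm) compared by AUC with a 1-propanol/PBS reference. Single experiment in triplicate.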

[2] = Permeability of the compound at pH 7.4 after 30 mins by PAMPA; format: ADME; details: read-out: permeability
Outline: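 PAMPA at pH 7.4. A 10 mM DMSO stock is diluted into system solution buffer; its UV spectrum serves as reference. Membrane painted with GIT lipid, acceptor chamber holds acceptor solution buffer. Sandwich stirred for 30 min, aqueous boundary layer set to 40. Donor and acceptor UV spectra read at 250–500 nm. Permeability coefficient from the AUCs of reference, donor and acceptor. Single experiment in triplicate.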

[3] = Dissociation constant, pKa of the compound; format: physicochemical
[4] = test system: Plasmodium falciparum; test: Antimalarial activity against chloroquine-sensitive Plasmodium falciparum 3D7 infected in human erythrocytes assessed as reduction in parasitemia after 72 hrs by spectrophotometry; format: functional, organism-based; details: 3D7, 72 h
[5] = test system: Plasmodium falciparum; test: Antimalarial activity against chloroquine-resistant Plasmodium falciparum K1 infected in human erythrocytes assessed as reduction in parasitemia after 72 hrs by spectrophotometry; format: functional, organism-based; details: K1, 72 h
[6] = test system: Plasmodium falciparum; test: Ratio of EC50 for chloroquine-resistant Plasmodium falciparum K1 infected in human erythrocytes to EC50 for chloroquine-sensitive Plasmodium falciparum 3D7 infected in human erythrocytes; format: functional
[7] = test system: HepG2; test: Cytotoxicity against human HepG2 cells assessed as intracellular ATP level after 72 hrs by Celltiter-Glo luminescent assay; format: cell-based; details: HepG2, 72 h
[8] = Ratio of EC50 for human HepG2 cells to EC50 for Plasmodium falciparum 3D7 infected in human erythrocytes
[9] = Ratio of EC50 for human HepG2 cells to EC50 for Plasmodium falciparum K1 infected in human erythrocytes

For `COc1ccc(F)cc1CNCCCNc1ccnc2cc(Oc3ccc(C(C)(C)C)cc3)ccc12`, the solubility at 18 h [1] was 14.5 µM (≈ 7.07 µg/mL), the Papp at 0.5 h [2] was 317 ×10⁻⁶ cm/s and the pKa [3] was 9.28. The EC50 [4] was 0.106 µM, the EC50 [5] was 2.78 µM and the “Ratio EC50” value [6] was 26.2. For the same compound, the EC50 [7] was 7.2 µM, the “Ratio EC50” value [8] was 68 and the “Ratio EC50” value [9] was 3.

With `COc1cccc(Oc2ccc3c(NCCCNCc4cccc(OC)c4O)ccnc3c2)c1` the solubility at 18 h [1] was 14.5 µM (≈ 6.66 µg/mL), the Papp at 0.5 h [2] was 317 ×10⁻⁶ cm/s and the pKa [3] was 9.28. For the same compound, the EC50 [4] was 0.072 µM, the EC50 [5] was 3.03 µM and the “Ratio EC50” value [6] was 42. The EC50 [7] was 5.3 µM, the “Ratio EC50” value [8] was 74 and the “Ratio EC50” value [9] was 2.

Work on `COc1cccc(CNCCCNc2ccnc3cc(Oc4ccc(F)cc4)ccc23)c1O` yielded a solubility at 18 h [1] of 14.5 µM (≈ 6.49 µg/mL), a Papp at 0.5 h [2] of 317 ×10⁻⁶ cm/s and a pKa [3] of 9.28. For the same compound, the EC50 [4] was 0.011 µM, the EC50 [5] was 3.13 µM and the “Ratio EC50” value [6] was 282.2. For the same compound, the EC50 [7] was 11 µM, the “Ratio EC50” value [8] was 990 and the “Ratio EC50” value [9] was 4.

`CN(C)c1cccc(Oc2ccc3c(NCCCNCc4ccc5c(c4)OCO5)ccnc3c2)c1` gave a solubility at 18 h [1] of 14.5 µM (≈ 6.82 µg/mL), a Papp at 0.5 h [2] of 317 ×10⁻⁶ cm/s and a pKa [3] of 9.28. For the same compound, the EC50 [4] was 1.36 µM, the EC50 [5] was 3.93 µM and the “Ratio EC50” value [6] was 2.9. For the same compound, the EC50 [7] was 16 µM, the “Ratio EC50” value [8] was 12 and the “Ratio EC50” value [9] was 4.

For `CC(C)(C)c1ccc(Oc2ccc3c(NCCCNCc4ccco4)ccnc3c2)cc1`, the solubility at 18 h [1] was 14.5 µM (≈ 6.23 µg/mL), the Papp at 0.5 h [2] was 317 ×10⁻⁶ cm/s and the pKa [3] was 9.28. The EC50 [4] was 1.11 µM, the EC50 [5] was 4.81 µM and the “Ratio EC50” value [6] was 4.3. The EC50 [7] was 3.1 µM, the “Ratio EC50” value [8] was 3 and the “Ratio EC50” value [9] was 1.

Work on `COc1ccccc1Oc1ccc2c(NCCCNCc3cccc(OC)c3O)ccnc2c1` yielded a solubility at 18 h [1] of 14.5 µM (≈ 6.66 µg/mL), a Papp at 0.5 h [2] of 317 ×10⁻⁶ cm/s and a pKa [3] of 9.28. The EC50 [4] was 0.009 µM, the EC50 [5] was 5.7 µM and the “Ratio EC50” value [6] was 626.4. The EC50 [7] was 11.2 µM, the “Ratio EC50” value [8] was 1227 and the “Ratio EC50” value [9] was 2.

`c1ccc(Oc2ccc3c(NCCCNCc4ccco4)ccnc3c2)cc1` showed a solubility at 18 h [1] of 14.5 µM (≈ 5.42 µg/mL), a Papp at 0.5 h [2] of 317 ×10⁻⁶ cm/s and a pKa [3] of 9.28. For the same compound, the EC50 [4] was 0.314 µM, the EC50 [5] was 5.97 µM and the “Ratio EC50” value [6] was 19. The EC50 [7] was 15.2 µM, the “Ratio EC50” value [8] was 48 and the “Ratio EC50” value [9] was 3.

For `COc1ccc(-c2ccc3c(NCCCNCc4ccco4)ccnc3c2)cc1`, the solubility at 18 h [1] was 32 µM (≈ 12.4 µg/mL), the Papp at 0.5 h [2] was 237 ×10⁻⁶ cm/s and the pKa [3] was 9.47. The EC50 [4] was 0.011 µM, the EC50 [5] was 0.023 µM and the “Ratio EC50” value [6] was 2.2. For the same compound, the EC50 [7] was 6 µM, the “Ratio EC50” value [8] was 565.7 and the “Ratio EC50” value [9] was 261.9.

`COc1ccc(F)cc1CNCCCNc1ccnc2cc(Cc3ccc4c(c3)OCO4)ccc12` gave a solubility at 18 h [1] of 32 µM (≈ 15.2 µg/mL), a Papp at 0.5 h [2] of 237 ×10⁻⁶ cm/s and a pKa [3] of 9.47. For the same compound, the EC50 [4] was 0.031 µM, the EC50 [5] was 0.024 µM and the “Ratio EC50” value [6] was 0.8. The EC50 [7] was 6.04 µM, the “Ratio EC50” value [8] was 194.7 and the “Ratio EC50” value [9] was 255.8.
